FGF22 binding: binders of human FGF22 protein, primary screen, FGF22 synaptogenesis inhibitor project, biophysical, thermal shift, single point | recombinant FGF22 thermal shift, SYPRO orange fluorescence; percent of sucrose octasulfate shift, DMSO zero | 1.5% of 340,000 active | activity (Tm shift, normalised), % at 9.99 µM | Fibroblast growth factor 22 (Homo sapiens), Q9HCT0;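 active means mean Tm shift, scaled 0 neutral to 100 positive control, at about 1.3% or above, every replicate too, limit read from the data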
Target sequence (Q9HCT0 whole entry, looked up): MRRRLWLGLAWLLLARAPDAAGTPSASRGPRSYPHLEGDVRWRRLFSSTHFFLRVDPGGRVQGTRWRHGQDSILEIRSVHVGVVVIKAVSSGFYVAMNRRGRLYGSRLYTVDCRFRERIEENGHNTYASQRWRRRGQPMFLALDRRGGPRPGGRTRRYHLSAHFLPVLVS
ERAP1 inh: human ERAP1 aminopeptidase inhibitors, primary screen, biochemical, single point, plate reader. Endoplasmic reticulum aminopeptidase 1 (Homo sapiens), Q9NZ08. recombinant ERAP1, Leu-AMC fluorescence, 60 min. inhibition, % at 10.7 µM. 0.15% of 340,000 active. AID 652197, 2013;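 active means mean replicate inhibition of at least 30%, or all replicates individually reaching that 30% level; inactive means mean below 30% and not every replicate reaching it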;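 further: 0% = neutral control wells and 100% = L-leucinethiol positive control wells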
ERp5 inh: inhibitors of ERp5-driven insulin aggregation, primary screen, biochemical, turbidity, absorbance 650 nm, single point; Protein disulfide-isomerase A6 (Homo sapiens), Q15084; 90 min; inhibition, % at 9.99 µM; 0.05% of 350,000 active; AID 651711, 2012;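 active means mean replicate inhibition above about 25%, with every replicate also reaching it, limit read from the data, passing the limit was not always enough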
S100A4 inh HTS: inhibitors of S100A4-myosin IIA peptide binding, primary screen, biochemical, fluorescence polarization, TAMRA-MyoIIA peptide; inhibition, % at 10.7 µM; Protein S100-A4 (Homo sapiens), P26447; AID 652163, 2013; 0.14% of 360,000 active;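 active means mean inhibition of at least 70% across replicates, with every replicate also reaching that level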
Target sequence (P26447 whole entry, looked up): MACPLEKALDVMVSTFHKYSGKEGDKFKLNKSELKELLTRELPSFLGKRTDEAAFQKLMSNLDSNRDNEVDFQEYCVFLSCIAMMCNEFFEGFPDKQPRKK
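Assay system: human S100A4 monomer with TAMRA-labelled myosin IIA peptide / Buffer or medium: Calcium-containing HEPES buffer, pH 7.2 / Reagent: TAMRA-labelled myosin IIA heavy-chain peptide probe, 5 nM / Compound: one dose per compound / Timing: polarization read 5 min after assay mix addition, stable 5–60 min / Benchmarks: neutral control DMSO, positive control TFP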
PDI inh: inhibitors of human PDI, primary screen, biochemical, turbidity, single point, plate reader | 0.052% of 350,000 active | Protein disulfide-isomerase (Homo sapiens), P07237 | AID 588391, 2011 | PDI insulin aggregation turbidity, A650, 90 min | inhibition, % at 10 µM;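 active means mean inhibition across replicates of 30% or more, whatever share of single replicates reach that level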
The depositor's hits bear a star; / = no result shown; + = active, no number. Shown is part of a subset that was picked to be rich in hits.

SMILES	FGF22 binding	ERAP1 inh	ERp5 inh	S100A4 inh HTS	PDI inh
CC(C)OCCCN(C)C1CCN(S(=O)(=O)c2ccc(-c3cc(C(F)(F)F)no3)s2)CC1	0	5	-1	34	9
COc1cccc(CN2CCCC(CNC(=O)c3ccc(F)cc3)C2)c1OC (configuration not stated)	43*	-3	4	5	-4
Cc1ccc2c(c1)Oc1ccc(NC(=O)CCl)cc1C(=O)N2	/	/	/	/	92*
COc1cc(NS(=O)(=O)c2ccc(F)cc2)c(C(=O)O)cc1OC	/	/	/	/	-2
COc1ccccc1NC(=S)NCCc1ccc(S(N)(=O)=O)cc1	46*	-1	-5	-3	-4
CCOC(=O)c1csc(NC(=O)c2cc(=O)c3ccccc3o2)n1	1	4	0	4	0
Cc1ccc(OCc2ccc(Br)cc2)c([N+](=O)[O-])n1	45*	-3	-3	2	/
CCc1ccc(C(=O)COC(=O)C(CCSC)NC(=O)c2ccccc2)cc1 (configuration not stated)	44*	1	2	-13	-4
O=C(COC(=O)/C=C/c1cn(-c2ccccc2)nc1-c1ccc2c(c1)OCCO2)NC1CCS(=O)(=O)C1 (configuration not stated)	0	/	5	2	-3
C[C@@H]1CN([C@H](C)CO)C(=O)Cc2cc(NC(=O)Nc3cccc4ccccc34)ccc2O[C@H]1CN(C)Cc1ccc(C(F)(F)F)cc1	0	1	21	1	/
CCOC(=O)c1c(NC(=O)CSc2ncccn2)sc2c1CCN(Cc1ccccc1)C2	43*	-1	8	-5	-4
CC(CN1C(C)CCCC1C)OC(=O)c1ccc(Cl)cc1 (configuration not stated)	44*	2	1	-9	4
COc1ccc(NC(=S)NC23CN4CN(CN(C4)C2)C3)cc1	/	/	/	/	15
C/C(CC(=O)Nc1ccc(C)c(Cl)c1)=N\NC(=O)Cc1cnc(N)s1	43*	1	4	-7	1
O=C1ON=C(c2ccccc2[N+](=O)[O-])/C1=C/c1cccc([N+](=O)[O-])c1O	0	65*	4	4	-1
CN1CCCC1CCNc1ccc2oc3ccccc3c(=O)c2c1 (configuration not stated)	0	-2	-1	0	/
CCN(Cc1ccc(OC)c(F)c1)C(=O)C1CCCO1 (configuration not stated)	0	50*	0	0	5
Cn1cnc(C(=O)N2CCN(C(=O)OC(C)(C)C)CC2)c1C(=O)N1CCN(C(=O)OC(C)(C)C)CC1	0	106*	10	-5	-1
CC(C)=CCCC1=CCC2C(=O)NNC(=O)C2C1 (configuration not stated)	/	/	/	2	15
Cc1ccc(C(=O)OCc2cn3ccccc3n2)cc1	/	/	/	/	-1
Cc1noc(C)c1NC(=O)Nc1ccc2c(c1)C(=O)N([C@H](C)CO)C[C@@H](C)[C@@H](CN(C)C(=O)Nc1ccc(F)cc1)O2	0	0	51*	-6	/
Cc1nc(NC(=O)/C=C/c2ccco2)sc1C	0	1	0	-1	1
Cc1oc2cc3oc(=O)c(CCC(=O)NCCCn4ccnc4)c(C)c3cc2c1C	0	0	6	3	/
CC(C)c1ccc(OCc2cccc(C(=O)N/N=C/c3cccnc3)c2)cc1	28*	0	2	4	-4
O=C(CSc1nnc(NC(=O)c2c(F)cccc2F)s1)NC1CCCC1	0	2	-2	2	-7
SMILES	FGF22 binding	ERAP1 inh	ERp5 inh	S100A4 inh HTS	PDI inh
COc1ccc(S(=O)(=O)N2CCC(C(=O)NCc3ccccc3)CC2)cc1OC	43*	-5	-4	-2	-4
O=C(COc1ncnc2sccc12)Nc1ccc(F)cc1F	44*	1	-1	-5	1
C=C(C)CN(CC)C(=O)CSc1nc(O)cc(=O)n1C1CCCC1	43*	5	8	-4	11
COc1cccc2c1C(=O)c1c(O)c3c(c(O)c1C2=O)CC(O)(C(C)=O)CC3OC1CC(N(C)C)C(O)C(C)O1 (configuration not stated)	0	6	-1	+	-3
Cc1cc(OC(=O)c2ccc(S(=O)(=O)N3CCCC3)cc2)c([N+](=O)[O-])c(=O)[nH]1	43*	2	4	0	-4
C[C@H](NC(=O)C1CCN(S(=O)(=O)c2ccccc2)CC1)C(=O)NC1CC1	43*	-2	-13	1	2
CCOC(=O)C(=O)N/N=C(/c1ccccc1)c1ccc(OC)cc1	0	3	-6	-10	9
Cc1ccc(C(OCC(C)(C)C[N+](C)(C)C)c2ccccc2)cc1 (configuration not stated)	0	39*	4	3	3
O=C(OCC(=O)N1CCCc2ccccc21)c1ccc(Cl)nc1	0	2	2	-2	8
O=[N+]([O-])c1cccc(/C=N/Nc2nc(N3CCOCC3)nc(N3CCOCC3)n2)c1	44*	4	0	0	12
C[C@H]1CN([C@@H](C)CO)S(=O)(=O)c2ccc(/C=C/c3ccccc3)cc2O[C@H]1CN(C)C(=O)Nc1cc(F)ccc1F	1.8*	1	4	-12	/
Cc1cccc(NS(=O)(=O)c2cnc(Cl)c(Br)c2)n1	/	/	/	/	14
O=C(CSc1cccc(C(F)(F)F)c1)NC(=O)NCc1ccco1	/	/	/	/	22
O=C(CN1C(=O)NC2(CCCC2)C1=O)N1CCc2ccccc2C1	43*	-1	-8	2	23
CC(=O)OCC(=O)[C@@]1(O)CC[C@H]2[C@@H]3CCC4=CC(=O)C=C[C@]4(C)[C@@]3(F)[C@@H](O)C[C@@]21C	0	3	4	-9	-3
COc1ccc(NC(=O)Nc2ccc3c(c2)C(=O)N([C@@H](C)CO)C[C@H](C)[C@H](CN(C)S(=O)(=O)c2cccs2)O3)cc1	0	-1	-1	-6	/
O=S(=O)(NC(=S)NC1CCCCC1)c1cccs1	43*	-4	1	1	1
CCCn1c(SCC(=O)Nc2cccc(S(=O)(=O)N(C)C)c2)nc2ccccc2c1=O	0	1	-6	-4	8
Cc1ccc(SCCC(=O)NNC(=O)c2ccccc2F)cc1	43*	-1	7	4	-2
COc1ccc(-n2c(NN)nc3sc4c(c3c2=O)CCCC4)cc1	43*	0	3	-7	-5
CC(=O)NS(=O)(=O)c1ccc(NC(=O)c2ccc(-n3nc(C)cc3C)cc2)cc1	43*	-3	-91	-4	7
Cc1ccc(-c2ccc3nnc(SCC(N)=O)n3n2)cc1	43*	-3	-4	-2	1

Screens as filed in PubChem BioAssay.
